The record followed here is ChEMBL document CHEMBL2016483, “Discovery of novel and potent heterocyclic carboxylic acid derivatives as protein tyrosine phosphatase 1B inhibitors” (Bioorg Med Chem Lett, 2012).

For series [1], the target named is T1, Tyrosine-protein phosphatase non-receptor type 1 (Homo sapiens, UniProt P18031).
T1 sequence (P18031 whole entry): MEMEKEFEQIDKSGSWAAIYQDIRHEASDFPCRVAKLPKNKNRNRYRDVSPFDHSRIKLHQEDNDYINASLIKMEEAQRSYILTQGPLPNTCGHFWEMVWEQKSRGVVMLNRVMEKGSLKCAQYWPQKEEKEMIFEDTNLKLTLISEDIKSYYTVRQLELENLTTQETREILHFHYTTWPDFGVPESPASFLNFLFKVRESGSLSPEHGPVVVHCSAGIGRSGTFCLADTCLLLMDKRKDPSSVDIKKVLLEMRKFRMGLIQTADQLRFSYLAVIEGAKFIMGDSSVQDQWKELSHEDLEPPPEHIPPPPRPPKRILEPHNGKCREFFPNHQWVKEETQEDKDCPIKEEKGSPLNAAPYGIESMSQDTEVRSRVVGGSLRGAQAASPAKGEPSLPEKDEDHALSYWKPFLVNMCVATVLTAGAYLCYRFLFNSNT
Kind of series: Inhibition of human recombinant PTP1B expressed in Escherichia coli using para-nitrophenyl phosphate as substrate preincubated for 30 mins followed by substrate addition measured by […] analysis.

Series [2] is described as follows: Apparent permeability across human Caco2 cells. The class given is ADME, cell-based. Conditions: Caco-2.
Series [3] concerns Liver microsomes. Kind of series: Metabolic stability of the compound in rat liver microsomes assessed as metabolic rate at 1 uM after 30 mins by LC-MS-MS analysis. The class given is ADME, Microsome. Conditions: 0.5 h. In outline:
(§1)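 Mouse and rat liver microsomes, metabolic rate read at 30 min. Stable was defined as metabolic rate <0.1 nmol/min/mg or 80% remaining at 30 min.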

Series [4] in a line: Apparent permeability by PAMPA assay. The class given is ADME.
Series [5] relates to Liver. The series is described as follows: Metabolic stability of the compound in mouse liver microsomes assessed as metabolic rate at 1 uM after 30 mins by LC-MS-MS analysis. It counts as ADME, Microsome. Conditions: 0.5 h. The method, boiled down:
as §1

The target of series [6] is T2, Tyrosine-protein phosphatase non-receptor type 2 (Homo sapiens) (UniProt P17706).
T2 sequence (whole entry): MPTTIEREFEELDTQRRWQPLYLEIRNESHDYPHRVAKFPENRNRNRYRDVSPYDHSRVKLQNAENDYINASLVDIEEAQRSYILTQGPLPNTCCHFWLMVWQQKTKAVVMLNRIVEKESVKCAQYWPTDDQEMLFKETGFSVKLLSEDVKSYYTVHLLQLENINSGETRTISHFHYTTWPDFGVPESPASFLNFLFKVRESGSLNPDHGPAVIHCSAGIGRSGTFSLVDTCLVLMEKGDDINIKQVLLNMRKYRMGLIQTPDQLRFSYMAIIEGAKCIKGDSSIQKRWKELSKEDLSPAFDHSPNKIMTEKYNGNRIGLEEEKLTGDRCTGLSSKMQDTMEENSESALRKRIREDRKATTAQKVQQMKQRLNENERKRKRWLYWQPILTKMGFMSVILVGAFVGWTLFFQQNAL
The series is described as follows: Inhibition of TCPTP using para-nitrophenyl phosphate as substrate at 100 uM preincubated for 30 mins followed by substrate addition measured by […] analysis. The method, boiled down: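 TCPTP counter-screen in the same pNPP assay format, tested at 100 µM. Read as percent inhibition.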

A short description of series [7]: Elimination half life in C57BL/6J mouse at 3 mg/kg, iv. It counts as ADME, organism-based. Details: dose 3 mg/kg, route intravenous. The note with it: in vivo, read-out: beta t1/2 (converted).
Series [8] in a line: AUC (0 to t) in C57BL/6J mouse at 30 mg/kg, po. Conditions: plasma. It counts as ADME, organism-based. Details: dose 30 mg/kg, route oral.
A short description of series [9]: Tmax in C57BL/6J mouse at 3 mg/kg, iv. The class given is ADME, organism-based. Details: dose 3 mg/kg, route intravenous. Conditions: in vivo.
A short description of series [10]: Oral bioavailability in C57BL/6J mouse at 30 mg/kg. The note with it: in vivo. It counts as ADME, organism-based.
A short description of series [11]: Clearance in C57BL/6J mouse at 3 mg/kg, iv. The class given is ADME, organism-based. Details: dose 3 mg/kg, route intravenous. Conditions: in vivo.
Series [12] can be described thus: Cmax in C57BL/6J mouse at 3 mg/kg, iv. Set-up: dose 3 mg/kg, route intravenous. It counts as ADME, organism-based. The note with it: in vivo.
A short description of series [13]: Cmax in C57BL/6J mouse at 30 mg/kg, po. Set-up: dose 30 mg/kg, route oral. Conditions: in vivo. It counts as ADME, organism-based.
Series [14] in a line: Volume of distribution at steady state in C57BL/6J mouse at 3 mg/kg, iv. Set-up: dose 3 mg/kg, route intravenous. Conditions: in vivo, read-out: Vdss. The class given is ADME, organism-based.
The target of series [15] is T3, Tyrosine-protein phosphatase non-receptor type 1 (Homo sapiens) (UniProt P18031).
T3 sequence (whole entry): T1 sequence (P18031 whole entry)
The series is described as follows: Non-competitive inhibition of human recombinant PTP1B-mediated para-nitrophenyl phosphate hydrolysis preincubated for 30 mins measured by spectrophotometric analysis.

Series [16] in a line: AUC (0 to t) in C57BL/6J mouse at 3 mg/kg, iv. The note with it: plasma. Set-up: dose 3 mg/kg, route intravenous. It counts as ADME, organism-based.
The nature of series [17]: Tmax in C57BL/6J mouse at 30 mg/kg, po. Conditions: in vivo. Set-up: dose 30 mg/kg, route oral. The class given is ADME, organism-based.

Each structure is given as a SMILES string. Calls of active or inactive are those of the source.

Regarding `O=C(O)C1CCN(c2ccc(CC(C(=O)c3ccccc3)c3ccccc3)cc2)C1=O` (stereo not drawn), in series [1], the Ki was 5100 nM.

Consider `COC(=O)c1c(O)cccc1OC/C=C/c1ccc(F)c(-c2cc(C(=O)O)no2)c1`, for which the Papp in series [2] is > 1 ×10⁻⁶ cm/s.

For the molecule `O=C(O)c1cc(-c2ccc(CC(C(=O)c3ccccc3)c3ccccc3)cc2)no1` (stereo not drawn), the Drug metabolism in series [3] is recorded as 0.02 nmol/min/mg; in series [5] it was 0.06 nmol/min/mg. Besides, the Ki in [1] turned out to be 1100 nM. Further, the Papp in series [4] came to 103 ×10⁻⁶ cm/s. Moreover, in [6], the inhibition is < 10%.

Regarding `O=C(O)C1CC(=O)N(c2ccc(CC(C(=O)c3ccccc3)c3ccccc3)cc2)C1` (stereo not drawn), in series [1], the Ki stood at 7700 nM.

Take `O=C(O)c1csc(-c2ccc(CC(c3ccc(F)cc3)c3nc(-c4cccc(F)c4)no3)cc2)n1` (stereo not drawn): the Drug metabolism in series [3] came to 0.01 nmol/min/mg; in [5], 0 nmol/min/mg. In addition, the Ki in [1] turned out to be 500 nM. Also, the Papp in series [4] is 10 ×10⁻⁶ cm/s.

Take `O=C(O)c1onc(-c2ccc(CC(C(=O)c3ccccc3)c3ccccc3)cc2)c1C(=O)O` (stereo not drawn): the inhibitory constant (Ki) in series [1] came to 40000 nM.

As to `O=C(O)c1cc(-c2ccc(CC(C(=O)c3cc(F)cc(F)c3)c3ccc(F)cc3)cc2)no1` (stereo not drawn), in series [1], the Ki is 2400 nM.

With `O=C(O)c1csc(-c2ccc(CC(C(=O)c3ccccc3)c3ccccc3)cc2)n1` (stereo not drawn), the Drug metabolism is 0.02 nmol/min/mg in [3] and 0.05 nmol/min/mg in series [5]. In addition, in series [1], the Ki was 1200 nM. Moreover, the Papp in series [4] came out at 85 ×10⁻⁶ cm/s.

For `Cn1nc(-c2ccc(CC(C(=O)c3ccccc3)c3ccccc3)cc2)cc1C(=O)O` (stereo not drawn), the Ki in series [1] worked out at 7800 nM.

With `O=C(O)c1cc(-c2ccc(CC(C(=O)c3ccccc3)c3ccccc3)cc2)n[nH]1` (stereo not drawn), the Ki in [1] worked out at 16300 nM.

For the molecule `O=C(O)c1ccc(-c2ccc(CC(C(=O)c3ccccc3)c3ccccc3)cc2)[nH]1` (stereo not drawn), the inhibitory constant (Ki) in series [1] was 2900 nM.

With `COc1ccc(C(Cc2ccc(-c3cc(C(=O)O)on3)cc2)c2nc(-c3ccc(Cl)cc3)no2)cc1` (stereo not drawn), the half-life in [7] was 1.08 h. For the same molecule, the values for the area under the curve AUC(0-t) in series [8] and in [16] were 3.6 µM·h and 0.98 µM·h, respectively. Besides, the figures for the Drug metabolism in [3] and in series [5] were 0.03 nmol/min/mg and 0 nmol/min/mg, respectively. The Tmax in [9] was found to be 4.98 min; in [17] it was 1 h. The bioavailability in series [10] turned out to be 36%. In series [11], this molecule came in with a clearance of 99 mL/min/kg. Also, the Ki in series [1] turned out to be 300 nM. In addition, the Cmax in [12] was determined as 1870 nM; in [13], 1340 nM. Moreover, the apparent permeability (Papp) in series [4] was determined as 48 ×10⁻⁶ cm/s. In series [14], the Vd was 4 L/kg. Further, the inhibition entry in [15] was “Active”. For the same molecule, the inhibition in series [6] is < 10%.

On to `O=C(O)c1cc(-c2ccc(CC(c3ccccc3)c3nc(-c4ccccc4)no3)cc2)no1` (stereo not drawn), for which the half-life in series [7] was 1 h. The AUC(0-t) in [8] came out at 13 µM·h; in series [16] it was 1.8 µM·h. In addition, the Drug metabolism in series [3] was 0.03 nmol/min/mg; in series [5], 0.04 nmol/min/mg. The Tmax worked out at 4.8 min in series [9] and 1 h in series [17]. In [10], this molecule had a bioavailability of 70%. The molecule further yielded a clearance in series [11] of 63 mL/min/kg. Moreover, in [1], the Ki turned out to be 4000 nM. The maximum concentration (Cmax) turned out to be 1500 nM in series [12] and 7200 nM in series [13]. In addition, the Papp in [4] stood at 45 ×10⁻⁶ cm/s. In series [14], the Vd worked out at 4.8 L/kg. Further, the inhibition in series [6] is < 10%.

Turning to `O=C(O)c1csc(-c2ccc(CC(C(=O)c3ccc(Cl)cc3)c3ccc(F)c(F)c3)cc2)n1` (stereo not drawn), the Ki in series [1] came out at 600 nM. Further, in series [6], the inhibition is < 10%.

Regarding `COc1ccc(C(Cc2ccc(-c3nc(C(=O)O)cs3)cc2)c2nc(-c3cccc(F)c3)no2)cc1` (stereo not drawn), the Drug metabolism is 0.04 nmol/min/mg in series [3] and 0 nmol/min/mg in series [5]. Further, the Ki in series [1] was 500 nM. Further, the Papp in series [4] was 6 ×10⁻⁶ cm/s.

Consider `O=C(O)c1cc(-c2ccc(CC(C(=O)c3ccc(F)cc3)c3ccc(F)cc3)cc2)no1` (stereo not drawn), for which the Drug metabolism was found to be 0.02 nmol/min/mg in series [3] and 0.01 nmol/min/mg in [5]. In addition, the Ki in [1] came out at 1500 nM. The Papp in [4] was found to be 8 ×10⁻⁶ cm/s.

On to `O=C(O)c1cc(-c2ccc(CC(C(=O)c3ccc(F)c(F)c3)c3ccc(F)cc3)cc2)no1` (stereo not drawn), for which the Drug metabolism in [3] was 0.01 nmol/min/mg; in series [5] it was 0 nmol/min/mg. Further, the Ki in series [1] was determined as 1400 nM. For the same molecule, the Papp in series [4] was found to be 16 ×10⁻⁶ cm/s.

In the case of `O=C(O)c1csc(-c2ccc(CC(C(=O)c3ccc(F)c(F)c3)c3ccc(F)cc3)cc2)n1` (stereo not drawn), in [1], the Ki came out at 1800 nM.

As for `O=C(O)c1cc(-c2ccc(CC(C(=O)c3ccc(Cl)cc3)c3ccc(F)c(F)c3)cc2)no1` (stereo not drawn), the half-life in series [7] was 1.9 h. The exposure AUC(0-t) in [8] is 3 µM·h; in [16], 2.4 µM·h. Besides, the Drug metabolism in series [3] and in series [5] was 0 nmol/min/mg throughout. The Tmax in series [9] is 4.98 min; in series [17], 1 h. In [10], the bioavailability was 13%. The molecule further had a clearance in series [11] of 38 mL/min/kg. Further, the Ki in series [1] was 800 nM. Further, the Cmax amounted to 4500 nM in [12] and 1900 nM in series [13]. The Papp in [4] stood at 168 ×10⁻⁶ cm/s. In addition, the Vd in series [14] was found to be 4 L/kg. Moreover, the inhibition in series [6] is < 10%.

Take `COc1ccc(-c2noc(C(Cc3ccc(-c4cc(C(=O)O)on4)cc3)c3ccc(F)cc3)n2)cc1` (stereo not drawn): the Drug metabolism in series [3] is reported as 0.01 nmol/min/mg; in [5] it was 0 nmol/min/mg. Moreover, the Ki in series [1] was 400 nM. For the same molecule, the Papp in series [4] amounted to 4 ×10⁻⁶ cm/s. Further, the inhibition in series [6] is < 10%.

On to `O=C(O)c1coc(-c2ccc(CC(C(=O)c3ccccc3)c3ccccc3)cc2)n1` (stereo not drawn), for which, in series [1], the Ki stood at 7800 nM.
